Data as given in paper PMC8849394 (Science Advances, 2022).
Ends that are not written are not given here. * marks the point of attachment. FITC = O=C1OC2(c3ccc(O)cc3Oc3cc(O)ccc32)c2ccc(NC(=S)*)cc21

Tests used:
[1] = test system: human NSCLC (lung adenocarcinoma) cell lines; test: MTT cell viability / short-term proliferation, human NSCLC lines; type: cell-based; conditions: for growth of NSCLC cells under BRD/HAT inhibitors: MTT
[2] = test system: human SCLC cell lines; test: MTT cell viability / short-term proliferation, human SCLC lines; type: cell-based
[3] = test system: mouse SCLC cells (RP-1); test: MTT cell viability, mouse SCLC cells RP-1; type: cell-based; conditions: RP-1, MTT, n = 3
Summary of the method: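 Murine SCLC cells derived from Rb1/Trp53-mutant mouse lung tumors are grown in RPMI1640 with 10% bovine growth serum. Cells are seeded at 1×10^4 per well and treated with bromodomain- or HAT-domain-targeting test compounds. Over 0 to 4 or 6 days, MTT (0.5 mg/ml final) is added for 4 h at 37°C and OD is read at 590 nm, minus a vehicle blank. Triplicates; n = 3.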

[4] = target: purified KIX domain of CREBBP (Mus musculus, UniProt P45481); test: FP assay, direct binding of fluorophore-labeled peptides to CREBBP KIX
purified KIX domain of CREBBP, sequence (P45481 585-672): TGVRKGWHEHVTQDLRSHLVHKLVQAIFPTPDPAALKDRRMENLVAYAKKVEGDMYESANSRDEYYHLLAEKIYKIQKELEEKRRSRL
Summary of the method: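 CREBBP KIX domain (87 residues, 585-672) was expressed from pMAL-c5E in E. coli Rosetta (DE3) and purified by affinity then anion-exchange chromatography. FP probes were N-terminally FITC-labelled MYB peptide and rhodamine-labelled MLL peptide, each at 0.5 µM, in 50 mM Hepes (pH 7.5) with 50 mM NaCl. Plates were incubated 30 min in the dark at room temperature, then read for polarization.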

[5] = test system: H209 SCLC cells; test: RNA sequencing, GSEA and KEGG analysis, H209 cells; type: cell-based, human
Summary of the method: (§1)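 SCLC cells express M/M or M/M-5A peptide under a doxycycline-inducible promoter. mRNA is oligo(dT)-purified from 500 ng total RNA, and 100-bp single-end reads are sequenced on an Illumina NextSeq2000. Differential expression signatures come from comparing TPM between experimental and control groups. GSEA is run on the signature using Molecular Signatures Database v7.4 gene sets.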

[6] = test system: CREBBP; test: Anti-FLAG immunoprecipitation/immunoblot for CREBBP in H524 cell extracts; type: cell-based, human; conditions: FLAG-tagged M/M, IP relative to input, n = 3
Summary of the method: (§2)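 H524 cells express FLAG-tagged M/M fusion peptide from a doxycycline-inducible promoter. Cells are lysed in RIPA (pH 8.0, with protease inhibitors). Lysates are immunoprecipitated with anti-FLAG or control IgG overnight at 4°C, then protein A/G agarose is added for 4 h at 4°C. Eluates are immunoblotted for FLAG, EP300 and CREBBP. IP band intensity is expressed relative to 5% input; n = 3; unpaired t test.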

[7] = test system: H524 SCLC cells; test: RNA sequencing, GSEA and KEGG analysis, H524 cells; type: cell-based, human; conditions: H524, M/M vs M/M-5A
Summary of the method: as §1

[8] = test system: EP300; test: Anti-FLAG immunoprecipitation/immunoblot for EP300 in H524 cell extracts; type: cell-based, human; conditions: FLAG-tagged M/M, IP relative to input, n = 3
Summary of the method: as §2

[9] = target: FITC-labeled MYB peptide (MYB25); test: fluorescence polarisation
[10] = target: rhodamine-labeled MLL peptide (MLL25); test: fluorescence polarisation
[11] = test system: interaction between CREB1 and the KIX domain of CREBBP; conditions: cited from earlier work
[12] = test system: interaction between CREB1 and the KIX domain of EP300; conditions: cited from earlier work
[13] = test system: human SCLC cell lines; test: Soft agar colony formation, human SCLC lines; type: cell-based; conditions: 2 μM in DMSO; H69, H209, H524; n = 3
[14] = test system: human NSCLC (lung adenocarcinoma) cell lines; test: Soft agar colony formation, human NSCLC lines; type: cell-based; conditions: 2 μM in DMSO; H1650 (fig. S8A); n = 3
[15] = target: A627D EP300 KIX (human, UniProt Q09472 565-652, A627D); test: fluorescence polarisation
A627D EP300 KIX, sequence (Q09472 565-652 A627D): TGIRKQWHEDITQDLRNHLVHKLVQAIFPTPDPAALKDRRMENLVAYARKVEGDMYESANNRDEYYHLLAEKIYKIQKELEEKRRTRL

[16] = target: EP300 KIX domain (human, UniProt Q09472 565-652); test: fluorescence polarisation
EP300 KIX domain, sequence (Q09472 565-652): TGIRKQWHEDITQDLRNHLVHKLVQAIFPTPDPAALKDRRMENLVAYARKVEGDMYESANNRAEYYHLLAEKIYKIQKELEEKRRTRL

Molecule: COc1ccc(CCc2nc3cc(-c4c(C)noc4C)ccc3n2C[C@H](C)N2CCOCC2)cc1Cl [SGC-CBP30]
- growth of NSCLC cells under BRD/HAT inhibitors ([1]; n = 3): dose-dependent effects on NSCLC lines
- growth of human SCLC cells under BRD/HAT inhibitors ([2]; MTT, n = 3): either insignificant or modest
- growth of mouse SCLC cells [3]: did not have any significant effect on the growth

Molecule: SDDGNILPSDIMDFVLKNTPSMQAL [MLL25]
- Kd [4]: 94 ± 11 µM

Molecule: CCC(=O)N1CCOc2c(cc(-c3ccc(OC)c(OC)c3)cc2OC[C@H]2CCCN(C)C2)C1 [I-CBP112]
- growth of NSCLC cells under BRD/HAT inhibitors ([1]; n = 3): dose-dependent effects on NSCLC lines
- growth of human SCLC cells under BRD/HAT inhibitors ([2]; MTT, n = 3): either insignificant or modest
- growth of mouse SCLC cells [3]: did not have any significant effect on the growth

Molecule: H-SDDGNILPSDIMDFVLKNTPSMQALGESGGDEDPEKEKRIKELELLLMSTENELKGQQAL-OH [M/M]
- growth of lung adenocarcinoma cells, MTT ([1]; doxycycline-inducible lentiviral expression of peptide, n = 3): did not detectably affect the growth of lung adenocarcinoma cell lines
- gene set enrichment (GSEA), TF target genes ([5]; H209, M/M vs M/M-5A): significantly enriched in the gene sets related to MYB, ATF4, CREB1, and CREBP1/JUN targets
- KEGG pathway small cell lung cancer ([5]; M/M-expressing H209 vs M/M-5A): down-regulated in M/M-expressing H209 cells
- binding to CREBBP in cells [6]: confirmed the binding of M/M to both EP300 and CREBBP
- short-term proliferation of SCLC cells ([2]; doxycycline-inducible lentiviral expression of peptide, MTT, n = 3): inhibited the short-term proliferation
- gene set enrichment (GSEA), TF target genes [7]: significantly enriched in the gene sets related to MYB, ATF4, CREB1, and CREBP1/JUN targets
- binding to EP300 in cells [8]: confirmed the binding of M/M to both EP300 and CREBBP
- preference EP300 over CREBBP in cells [8]: bound preferentially to EP300 than to CREBBP

Molecule: D647A CREBBP KIX domain (from UniProt Q92793 585-672) (domain or fragment)
- Kd [9]: 6.7 µM

Molecule: CREBBP KIX domain (from UniProt Q92793 585-672) (domain or fragment)
- Kd [9]: 22 µM
- Kd [10]: 94 µM

Molecule: CC1=NN(c2ccc(C(=O)O)cc2)C(=O)/C1=C\c1ccc(-c2cc(C)c(C)cc2[N+](=O)[O-])o1 [C646]
- growth of NSCLC cells under BRD/HAT inhibitors ([1]; n = 3): dose-dependent effects on NSCLC lines
- growth of human SCLC cells under BRD/HAT inhibitors ([2]; MTT, n = 3): either insignificant or modest
- growth of mouse SCLC cells [3]: did not have any significant effect on the growth

Molecule: O=C(Nc1ccc(Cl)cc1)c1cc2ccccc2cc1OP(=O)(O)O [KG-501, 2-naphthol-AS-E-phosphate]
- short-term growth of NSCLC lines, KG-501 ([1]; in culture): did not have a significant effect on NSCLC cell lines
- inhibition of CREB1-CREBBP KIX interaction [11]: shown to inhibit the interaction between CREB1 and the KIX domains of EP300 and CREBBP
- inhibition of CREB1-EP300 KIX interaction [12]: shown to inhibit the interaction between CREB1 and the KIX domains of EP300 and CREBBP
- soft agar colony formation of SCLC lines, KG-501 [13]: inhibited the short-term growth of SCLC lines in culture and colony formation in soft agar
- soft agar colony formation of NSCLC lines, KG-501 [14]: did not have a significant effect on NSCLC cell lines
- short-term growth of SCLC lines, KG-501 ([2]; in culture): inhibited the short-term growth of SCLC lines in culture

Molecule: {FITC}-KEKRIKELELLLMSTENELKGQQAL [FITC-labeled MYB peptide (MYB25)]
- Kd [15]: 23 ± 6.2 µM
- Kd [16]: 3.8 ± 0.2 µM

Molecule: SDDGNILPSDIMDFVLKNTPSMQAL (also: rhodamine label) [rhodamine-labeled MLL peptide (MLL25)]
- Kd [15]: 80 ± 8.5 µM
- Kd [16]: 40 ± 14 µM
